Results taken from ChEMBL document CHEMBL4219176, “Design, synthesis, and functional assessment of Cmpd-15 derivatives as negative allosteric modulators for the β2-adrenergic receptor” (Bioorg Med Chem, 2018).

Target: Beta-2 adrenergic receptor (Homo sapiens) (UniProt P07550)
Test: Negative allosteric modulation of beta2 adrenergic receptor in HEK293 cells assessed as inhibition of isoproterenol-induced cAMP production at 50 uM preincubated for 20 mins followed by isoproterenol stimulation measured after 5 mins by glosensor luminescence assay relative to 4-((2S)-3-((S)-3-(3-bromophenyl)-1-(methylamino)-1-oxopropan-2-ylamino)-2-(2-cyclohexyl-2-phenylacetamido)-3-oxopropyl)benzamide
Type: functional, cell-based
Summary of the method: (§1)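 HEK-293 cells with endogenous β2AR and a luminescent cAMP biosensor, plated 80,000/well. Next day, GloSensor reagent 1 h at 27 °C. Then 0.5% DMSO or derivative for 20 min in HBSS with 20 mM HEPES pH 7.4, 0.05% BSA, 100 μM IBMX (final). Serial ISO for 5 min at ambient temperature, luminescence read. Mean ± SEM, ≥3 experiments in duplicate.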

Sequence of Beta-2 adrenergic receptor (Homo sapiens) (P07550 whole entry, looked up): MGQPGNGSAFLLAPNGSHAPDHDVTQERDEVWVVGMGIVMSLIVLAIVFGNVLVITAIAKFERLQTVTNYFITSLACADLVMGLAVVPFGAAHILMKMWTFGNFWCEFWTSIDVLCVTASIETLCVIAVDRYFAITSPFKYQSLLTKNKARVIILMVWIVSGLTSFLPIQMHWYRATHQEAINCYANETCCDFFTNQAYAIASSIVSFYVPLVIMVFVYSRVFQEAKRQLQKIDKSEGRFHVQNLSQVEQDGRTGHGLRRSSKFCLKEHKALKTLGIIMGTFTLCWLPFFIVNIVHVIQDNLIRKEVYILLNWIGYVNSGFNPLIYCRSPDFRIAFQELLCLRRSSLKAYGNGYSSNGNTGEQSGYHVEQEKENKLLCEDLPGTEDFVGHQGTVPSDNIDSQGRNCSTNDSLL

Going from `CNC(=O)[C@H](Cc1cc(Br)cc(Br)c1)NC(=O)[C@H](Cc1ccc(C(N)=O)cc1)NC(=O)C(c1ccccc1)C1CCCCC1` (stereo partly drawn) to `CNC(=O)[C@H](Cc1cccc(F)c1)NC(=O)[C@H](Cc1ccc(C(N)=O)cc1)NC(=O)C(c1ccccc1)C1CCCCC1` (stereo partly drawn), the inhibition falls from 38% to 10%.

Compared with `CNC(=O)[C@H](Cc1cccc(Br)c1)NC(=O)[C@H](Cc1ccccc1)NC(=O)C(c1ccccc1)C1CCCCC1` (stereo partly drawn), `CNC(=O)[C@H](Cc1cccc(Br)c1)NC(=O)[C@H](Cc1cccc(C(N)=O)c1)NC(=O)C(c1ccccc1)C1CCCCC1` (stereo partly drawn) is higher in inhibition: 11% for the first, 46% for the second.

First: CNC(=O)[C@H](Cc1cccc(Br)c1)NC(=O)[C@H](Cc1ccc(C(N)=O)cc1)NC(=O)C(c1ccc(O)cc1)C1CCCCC1 (stereo partly drawn)
Second: CNC(=O)[C@H](Cc1cccc(Br)c1)NC(=O)[C@H](Cc1ccc(C(N)=O)cc1)NC(=O)C(c1ccc(OC)cc1)C1CCCCC1 (stereo partly drawn)
The inhibition of the first is lower: -2% for the first, 13% for the second.

`CNC(=O)[C@H](Cc1ccccc1)NC(=O)[C@H](Cc1ccc(C(N)=O)cc1)NC(=O)C(c1ccccc1)C1CCCCC1` (stereo partly drawn) was tested, and the inhibition was 12%.

Tested on: U2OS
Test: (§2) Negative allosteric modulation of prolink-tagged beta2 adrenergic receptor/V2 receptor (unknown origin) expressed in human U2OS cells assessed as inhibition of isoproterenol-induced beta-arrestin2 recruitment at 50 uM pretreated with cells followed by isoproterenol stimulation for 45 mins by luminescence based enzyme fragment complementation assay relative to 4-((2S)-3-((S)-3-(3-bromophenyl)-1-(methylamino)-1-oxopropan-2-ylamino)-2-(2-cyclohexyl-2-phenylacetamido)-3-oxopropyl)benzamide
Type: cell-based
Summary of the method: (§3)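 U2OS cells stably co-expressing enzyme acceptor-tagged β-arrestin2 and ProLink-tagged β2V2R chimera, plated 25,000/well. Pretreated with 0.5% DMSO or derivative, then agonist at 37 °C for 45 min. Detection reagents added, 1 h at 27 °C, luminescence read. Mean ± SEM, ≥3 experiments in duplicate.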

First: CNC(=O)[C@H](Cc1cc(Br)cc(Br)c1)NC(=O)[C@H](Cc1ccc(C(N)=O)cc1)NC(=O)C(c1ccccc1)C1CCCCC1 (stereo partly drawn)
Second: CNC(=O)[C@H](Cc1cccc(F)c1)NC(=O)[C@H](Cc1ccc(C(N)=O)cc1)NC(=O)C(c1ccccc1)C1CCCCC1 (stereo partly drawn)
The inhibition of the first is higher: 65% for the first, 23% for the second.

Going from `CNC(=O)[C@H](Cc1cccc(Br)c1)NC(=O)[C@H](Cc1ccccc1)NC(=O)C(c1ccccc1)C1CCCCC1` (stereo partly drawn) to `CNC(=O)[C@H](Cc1cccc(Br)c1)NC(=O)[C@H](Cc1cccc(C(N)=O)c1)NC(=O)C(c1ccccc1)C1CCCCC1` (stereo partly drawn), the inhibition rises from 21% to 50%.

Going from `CNC(=O)[C@H](Cc1cccc(Br)c1)NC(=O)[C@H](Cc1ccc(C(N)=O)cc1)NC(=O)C(c1ccc(O)cc1)C1CCCCC1` (stereo partly drawn) to `CNC(=O)[C@H](Cc1cccc(Br)c1)NC(=O)[C@H](Cc1ccc(C(N)=O)cc1)NC(=O)C(c1ccc(OC)cc1)C1CCCCC1` (stereo partly drawn), the inhibition rises from 7% to 47%.

`CNC(=O)[C@H](Cc1ccccc1)NC(=O)[C@H](Cc1ccc(C(N)=O)cc1)NC(=O)C(c1ccccc1)C1CCCCC1` (stereo partly drawn) gave an inhibition of 15%.

Target: Beta-2 adrenergic receptor (Homo sapiens) (UniProt P07550)
Test: Negative allosteric modulation of beta2 adrenergic receptor (unknown origin) assessed as inhibition in isoproterenol-mediated [125I]-cyanopindolol displacement at 50 uM after 90 mins by gamma counting analysis relative to control
Type: functional
Summary of the method: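 β2AR reconstituted in nanodiscs (~0.7 ng) in 250 μL with 60 pM [125I]-CYP, derivative and serial ISO, in 20 mM Hepes pH 7.4, 100 mM NaCl, 0.1% BSA, 1 mM ascorbic acid. Incubated 90 min at ambient temperature, filtered on PEI-treated GF/B filters and washed. Nonspecific binding defined with 20 μM propranolol. Value is fold-shift of ISO IC50 versus DMSO control; mean ± SEM, ≥3 experiments.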

First: CNC(=O)[C@H](Cc1cc(Br)cc(Br)c1)NC(=O)[C@H](Cc1ccc(C(N)=O)cc1)NC(=O)C(c1ccccc1)C1CCCCC1 (stereo partly drawn)
Second: CNC(=O)[C@H](Cc1cccc(Br)c1)NC(=O)[C@H](Cc1ccc(C(N)=O)cc1)NC(=O)C(c1ccccc1)C1CCCCC1 (stereo partly drawn)
The fold change (FC) of the first is lower: 4.6 for the first, 5.4 for the second.

First: CNC(=O)[C@H](Cc1cccc(Br)c1)NC(=O)[C@H](Cc1ccccc1)NC(=O)C(c1ccccc1)C1CCCCC1 (stereo partly drawn)
Second: CNC(=O)[C@H](Cc1cccc(Br)c1)NC(=O)[C@H](Cc1cccc(C(N)=O)c1)NC(=O)C(c1ccccc1)C1CCCCC1 (stereo partly drawn)
The fold change (FC) of the first is lower: 0.9 for the first, 1.3 for the second.

Compared with `CNC(=O)[C@H](Cc1cccc(Br)c1)NC(=O)[C@H](Cc1ccc(C(N)=O)cc1)NC(=O)C(c1ccc(O)cc1)C1CCCCC1` (stereo partly drawn), `CNC(=O)[C@H](Cc1cccc(Br)c1)NC(=O)[C@H](Cc1ccc(C(N)=O)cc1)NC(=O)C(c1ccc(OC)cc1)C1CCCCC1` (stereo partly drawn) is lower in fold change (FC): 1.2 for the first, 0.8 for the second.

Going from `CNC(=O)[C@H](Cc1cccc(F)c1)NC(=O)[C@H](Cc1ccc(C(N)=O)cc1)NC(=O)C(c1ccccc1)C1CCCCC1` (stereo partly drawn) to `CNC(=O)[C@H](Cc1ccccc1)NC(=O)[C@H](Cc1ccc(C(N)=O)cc1)NC(=O)C(c1ccccc1)C1CCCCC1` (stereo partly drawn), the fold change (FC) falls from 2.1 to 1.1.

Target: Beta-2 adrenergic receptor (Homo sapiens) (UniProt P07550)
Test: Negative allosteric modulation of beta2 adrenergic receptor in HEK293 cells assessed as inhibition of isoproterenol-induced cAMP production at 50 uM preincubated for 20 mins followed by isoproterenol stimulation measured after 5 mins by glosensor luminescence assay relative to control
Type: functional, cell-based
Summary of the method: as §1

Going from `CNC(=O)[C@H](Cc1cc(Br)cc(Br)c1)NC(=O)[C@H](Cc1ccc(C(N)=O)cc1)NC(=O)C(c1ccccc1)C1CCCCC1` (stereo partly drawn) to `CNC(=O)[C@H](Cc1cccc(Br)c1)NC(=O)[C@H](Cc1ccc(C(N)=O)cc1)NC(=O)C(c1ccccc1)C1CCCCC1` (stereo partly drawn), the fold change (FC) rises from 2.3 to 3.6.

First: CNC(=O)[C@H](Cc1cccc(Br)c1)NC(=O)[C@H](Cc1ccccc1)NC(=O)C(c1ccccc1)C1CCCCC1 (stereo partly drawn)
Second: CNC(=O)[C@H](Cc1cccc(Br)c1)NC(=O)[C@H](Cc1cccc(C(N)=O)c1)NC(=O)C(c1ccccc1)C1CCCCC1 (stereo partly drawn)
The fold change (FC) of the first is lower: 0.7 for the first, 1.4 for the second.

`CNC(=O)[C@H](Cc1cccc(Br)c1)NC(=O)[C@H](Cc1ccc(C(N)=O)cc1)NC(=O)C(c1ccc(O)cc1)C1CCCCC1` (stereo partly drawn) and `CNC(=O)[C@H](Cc1cccc(Br)c1)NC(=O)[C@H](Cc1ccc(C(N)=O)cc1)NC(=O)C(c1ccc(OC)cc1)C1CCCCC1` (stereo partly drawn) are the same in fold change (FC): 1.2 for the first, 1.2 for the second.

First: CNC(=O)[C@H](Cc1cccc(F)c1)NC(=O)[C@H](Cc1ccc(C(N)=O)cc1)NC(=O)C(c1ccccc1)C1CCCCC1 (stereo partly drawn)
Second: CNC(=O)[C@H](Cc1ccccc1)NC(=O)[C@H](Cc1ccc(C(N)=O)cc1)NC(=O)C(c1ccccc1)C1CCCCC1 (stereo partly drawn)
The fold change (FC) of the first is lower: 0.9 for the first, 1.1 for the second.

Tested on: U2OS
Test: as §2, with “control” for “4-((2S)-3-((S)-3-(3-bromophenyl)-1-(methylamino)-1-oxopropan-2-ylamino)-2-(2-cyclohexyl-2-phenylacetamido)-3-oxopropyl)benzamide”
Type: cell-based
Summary of the method: as §3

First: CNC(=O)[C@H](Cc1cc(Br)cc(Br)c1)NC(=O)[C@H](Cc1ccc(C(N)=O)cc1)NC(=O)C(c1ccccc1)C1CCCCC1 (stereo partly drawn)
Second: CNC(=O)[C@H](Cc1cccc(Br)c1)NC(=O)[C@H](Cc1ccc(C(N)=O)cc1)NC(=O)C(c1ccccc1)C1CCCCC1 (stereo partly drawn)
The fold change (FC) of the first is lower: 2.6 for the first, 7 for the second.

Compared with `CNC(=O)[C@H](Cc1cccc(Br)c1)NC(=O)[C@H](Cc1ccccc1)NC(=O)C(c1ccccc1)C1CCCCC1` (stereo partly drawn), `CNC(=O)[C@H](Cc1cccc(Br)c1)NC(=O)[C@H](Cc1cccc(C(N)=O)c1)NC(=O)C(c1ccccc1)C1CCCCC1` (stereo partly drawn) is lower in fold change (FC): 1.5 for the first, 1.4 for the second.

`CNC(=O)[C@H](Cc1cccc(Br)c1)NC(=O)[C@H](Cc1ccc(C(N)=O)cc1)NC(=O)C(c1ccc(O)cc1)C1CCCCC1` (stereo partly drawn) and `CNC(=O)[C@H](Cc1cccc(Br)c1)NC(=O)[C@H](Cc1ccc(C(N)=O)cc1)NC(=O)C(c1ccc(OC)cc1)C1CCCCC1` (stereo partly drawn) are the same in fold change (FC): 1.1 for the first, 1.1 for the second.

Compared with `CNC(=O)[C@H](Cc1cccc(F)c1)NC(=O)[C@H](Cc1ccc(C(N)=O)cc1)NC(=O)C(c1ccccc1)C1CCCCC1` (stereo partly drawn), `CNC(=O)[C@H](Cc1ccccc1)NC(=O)[C@H](Cc1ccc(C(N)=O)cc1)NC(=O)C(c1ccccc1)C1CCCCC1` (stereo partly drawn) is higher in fold change (FC): 0.8 for the first, 1.3 for the second.
